Data: ChEMBL document CHEMBL1123488, “Agents for the treatment of brain edema. 2. [(2,3,9,9a-Tetrahydro-3-oxo-9a-substituted-1H-fluoren-7-yl)oxy]+ ++alkanoi c acids and some of their analogues” (J Med Chem, 1986)

What was measured:
Felis catus [1] = species: Felis catus; assay: Compound was tested for inhibition of HCO3- dependent swelling of cat cerebrocortical slices at concentration of (10e-11) M; type: functional
How it was run: (§1)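 Cerebrocortical slices were weighed and incubated in Warburg flasks at 22 °C in medium of KCl 27, NaCl 100, glucose 10 and KH2PO4 1.2 mmol/L (27 mM K+ HEPES). HCO3- (5 mM) was added from the side arm for the final 40 min, and the compound was present throughout the 60 min. Swelling = (final − initial wet weight)/initial wet weight × 100. Two-tailed t-test versus 27 K + HCO3-.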

Felis catus [2] = species: Felis catus; assay: Compound was tested for inhibition of HCO3- dependent swelling of cat cerebrocortical slices at concentration of (10e-12) M; type: functional; how it was run: as §1
Felis catus [3] = species: Felis catus; assay: Compound was tested for inhibition of HCO3- dependent swelling of cat cerebrocortical slices at concentration of (10e-13) M; type: functional; how it was run: as §1
Felis catus [4] = species: Felis catus; assay: Compound was tested for inhibition of HCO3- dependent swelling of cat cerebrocortical slices at concentration of (10e-8) M; type: functional; how it was run: as §1
Felis catus [5] = species: Felis catus; assay: Compound was tested for inhibition of K+ ion uptake in cat cerebrocortical slices at concentration of (10e-9) M; type: functional
How it was run: (§2)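 Slices were incubated 60 min at 22 °C in 27 mM K+ medium with 5 mM HCO3- added for the last 40 min, with the compound present throughout. Slices were then filtered off, reweighed and homogenized (10% w/v) in 1 N perchloric acid. The supernatant was assayed for electrolytes, expressed as µmol/g initial wet weight. Two-tailed t-test versus 27 K + HCO3-.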

Felis catus [6] = species: Felis catus; assay: Compound was tested for inhibition of chloride ion uptake in cat cerebrocortical slices at concentration of (10e-11) M; type: functional; how it was run: as §2
Felis catus [7] = species: Felis catus; assay: Compound was tested for inhibition of chloride ion uptake in cat cerebrocortical slices at concentration of (10e-12) M; type: functional; how it was run: as §2
Felis catus [8] = species: Felis catus; assay: Compound was tested for inhibition of chloride ion uptake in cat cerebrocortical slices at concentration of (10e-8) M; type: functional; how it was run: as §2
Felis catus [9] = species: Felis catus; assay: In vitro concentration required for 50% inhibition of swelling of cat cerebrocortical slices; type: functional; conditions: read-out: I50
How it was run: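 Cat cortical slices were weighed and incubated 60 min at 22 °C in 27 mM K+ medium, with HCO3- added for the last 40 min and inhibitor present throughout. Swelling = (final − initial wet weight)/initial wet weight × 100. The HCO3−-dependent increment was taken as the target. I50 is the molarity giving 50% inhibition, read from the concentration–response curve.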

Felis catus [10] = species: Felis catus; assay: Compound was tested for inhibition of sodium ion uptake in cat cerebrocortical slices at concentration of (10e-13) M; type: functional
Felis catus [11] = species: Felis catus; assay: Compound was tested for inhibition of sodium ion uptake in cat cerebrocortical slices at concentration of (10e-7) M; type: functional
Felis catus [12] = species: Felis catus; assay: Compound was tested for inhibition of sodium ion uptake in cat cerebrocortical slices at concentration of (10e-9 )M; type: functional
Felis catus [13] = species: Felis catus; assay: Compound was tested for inhibition of sodium ion uptake in cat cerebrocortical slices at concentration of (10e-11) M; type: functional
Felis catus [14] = species: Felis catus; assay: Compound was tested for inhibition of K+ ion uptake in cat cerebrocortical slices at concentration of (10e-13) M; type: functional; how it was run: as §2
Felis catus [15] = species: Felis catus; assay: Compound was tested for inhibition of K+ ion uptake in cat cerebrocortical slices at concentration of (10e-10) M; type: functional; how it was run: as §2
Cavia porcellus [16] = species: Cavia porcellus; assay: Compound was tested for inhibition of potassium ion uptake in guinea pig cerebrocortical slices at concentration of (10e-7) M; type: functional; how it was run: as §2
Cavia porcellus [17] = species: Cavia porcellus; assay: Compound was tested for inhibition of sodium ion uptake in guinea pig cerebrocortical slices at concentration of (10e-10) M; type: functional
Cavia porcellus [18] = species: Cavia porcellus; assay: Compound was tested for inhibition of sodium ion uptake in guinea pig cerebrocortical slices at concentration of (10e-12) M; type: functional
Cavia porcellus [19] = species: Cavia porcellus; assay: Compound was tested for inhibition of sodium ion uptake in guinea pig cerebrocortical slices at concentration of (10e-7) M; type: functional
Cavia porcellus [20] = species: Cavia porcellus; assay: Compound was tested for inhibition of sodium ion uptake in guinea pig cerebrocortical slices at concentration of (10e-9) M; type: functional
Cavia porcellus [21] = species: Cavia porcellus; assay: Compound was tested for inhibition of HCO3- dependent swelling of guinea pig cerebrocortical slices at concentration of (10e-11) M; type: functional; how it was run: as §1
Cavia porcellus [22] = species: Cavia porcellus; assay: Compound was tested for inhibition of HCO3- dependent swelling of guinea pig cerebrocortical slices at concentration of (10e-7) M; type: functional; how it was run: as §1
Cavia porcellus [23] = species: Cavia porcellus; assay: Compound was tested for inhibition of HCO3- dependent swelling of guinea pig cerebrocortical slices at concentration of (10e-9) M; type: functional; how it was run: as §1
Cavia porcellus [24] = species: Cavia porcellus; assay: Compound was tested for inhibition of potassium ion uptake in guinea pig cerebrocortical slices at concentration of (10e-10) M; type: functional; how it was run: as §2
Cavia porcellus [25] = species: Cavia porcellus; assay: Compound was tested for inhibition of potassium ion uptake in guinea pig cerebrocortical slices at concentration of (10e-12) M; type: functional; how it was run: as §2
Cavia porcellus [26] = species: Cavia porcellus; assay: Compound was tested for inhibition of chloride ion uptake in guinea pig cerebrocortical slices at concentration of (10e-8) M; type: functional; how it was run: as §2
Rattus norvegicus [27] = species: Rattus norvegicus; assay: Compound was tested for inhibition of chloride ion uptake in rat cerebrocortical slices at concentration of (10e-4) M; type: functional; how it was run: as §2
Rattus norvegicus [28] = species: Rattus norvegicus; assay: Compound was tested for inhibition of chloride ion uptake in rat cerebrocortical slices at concentration of (10e-8) M; type: functional; how it was run: as §2
Rattus norvegicus [29] = species: Rattus norvegicus; assay: Compound was tested for inhibition of potassium ion uptake in rat cerebrocortical slices at concentration of (10e-3) M; type: functional
Rattus norvegicus [30] = species: Rattus norvegicus; assay: Compound was tested for inhibition of potassium ion uptake in rat cerebrocortical slices at concentration of (10e-4) M; type: functional
Rattus norvegicus [31] = species: Rattus norvegicus; assay: Compound was tested for inhibition of potassium ion uptake in rat cerebrocortical slices at concentration of (10e-8) M; type: functional
Rattus norvegicus [32] = species: Rattus norvegicus; assay: Compound was tested for inhibition of sodium ion uptake in rat cerebrocortical slices at concentration of (10e-3) M; type: functional
Rattus norvegicus [33] = species: Rattus norvegicus; assay: Compound was tested for inhibition of sodium ion uptake in rat cerebrocortical slices at concentration of (10e-8) M; type: functional
Rattus norvegicus [34] = species: Rattus norvegicus; assay: Compound was tested for inhibition of HCO3- dependent swelling of rat cerebrocortical slices at concentration of (10e-4) M; type: functional; how it was run: as §1
Rattus norvegicus [35] = species: Rattus norvegicus; assay: Compound was tested for inhibition of HCO3- dependent swelling of rat cerebrocortical slices at concentration of (10e-6) M; type: functional; how it was run: as §1
Felis catus [36] = assay: In vivo activity in the acceleration-deceleration head injury assay at dose of 5 mg/kg; 1/19
Felis catus [37] = assay: In vivo activity in the acceleration-deceleration head injury assay at dose of 5 mg/kg; 7/22
Felis catus [38] = assay: In vivo activity in the acceleration-deceleration head injury assay at dose of 1 mg/kg; 14/25
Felis catus [39] = assay: In vivo activity in the acceleration-deceleration head injury assay at dose of 10 mg/kg; 15/19

**Q.** What does the source list for CCCC12CCC(=O)C=C1c1c(cc(OCC(=O)O)c(Cl)c1Cl)C2 (single isomer, unassigned; (+))?
**A.** Swelling (Felis catus [1]): 19.1%; Swelling (Felis catus [2]): 21.3%; Swelling (Felis catus [3]): 27.3%; Swelling (Felis catus [4]): 18.6%; Activity (Felis catus [5]): 86; Activity (Felis catus [6]): 87.9; Activity (Felis catus [7]): 90.5; Activity (Felis catus [8]): 89.1; IC50 (Felis catus [9]): 20 pM; Activity (Felis catus [10]): 107.3; Activity (Felis catus [11]): 86; Activity (Felis catus [12]): 85.6; Activity (Felis catus [13]): 86.4; Activity (Felis catus [14]): 87.6; Activity (Felis catus [15]): 86.9; Activity (Cavia porcellus [16]): 88.1; Activity (Cavia porcellus [17]): 108.3; Activity (Cavia porcellus [18]): 104.7; Activity (Cavia porcellus [19]): 125.4; Activity (Cavia porcellus [20]): 110; Swelling (Cavia porcellus [21]): 27.6%; Swelling (Cavia porcellus [22]): 26.4%; Swelling (Cavia porcellus [23]): 26.2%; Activity (Cavia porcellus [24]): 101.3; Activity (Cavia porcellus [25]): 87.7; Activity (Cavia porcellus [26]): 103.8; Activity (Rattus norvegicus [27]): 92.3; Activity (Rattus norvegicus [28]): 101.4; Activity (Rattus norvegicus [29]): 60.2; Activity (Rattus norvegicus [30]): 73.7; Activity (Rattus norvegicus [31]): 75.4; Activity (Rattus norvegicus [32]): 132.4; Activity (Rattus norvegicus [33]): 118.9; Swelling (Rattus norvegicus [34]): 22.8%; Swelling (Rattus norvegicus [35]): 22.7%; Deaths (Felis catus [36]): 1; Deaths (Felis catus [37]): 7; Deaths (Felis catus [38]): 14; Deaths (Felis catus [39]): 15
